The values below come from ChEMBL document CHEMBL1126934, “Non-peptide ligands for opioid receptors. Design of kappa-specific agonists” (J Med Chem, 1993).

Assay [1] addresses T1, Kappa-type opioid receptor (Cavia porcellus, UniProt P41144). Briefly: Binding affinity for kappa opioid receptor was evaluated by displacing [3H]- diprenorphine.
Assay [2] addresses Mu-type opioid receptor (Rattus norvegicus, UniProt P33535). As to the kind of experiment: Binding affinity for mu opioid receptor was evaluated by displacing [3H]- diprenorphine. Summed up:
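Rat brain minus cerebellum, homogenised in Tris-HCl pH 7.4, spun 40000g 30 min, membranes resuspended at 0.5 mg/mL protein in 50 mM Tris-HCl pH 7.6. Competition against [3H]diprenorphine; nonspecific binding defined with DAGO (100 nM). Ki via Cheng-Prusoff; triplicate curves, n = 5.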

In assay [3] the target is Delta-type opioid receptor (Rattus norvegicus) (UniProt P33533). As to the kind of experiment: Binding affinity for rat delta opioid receptor was evaluated by displacing [3H]- diprenorphine.
Chain of Delta-type opioid receptor (Rattus norvegicus) (P33533 whole entry): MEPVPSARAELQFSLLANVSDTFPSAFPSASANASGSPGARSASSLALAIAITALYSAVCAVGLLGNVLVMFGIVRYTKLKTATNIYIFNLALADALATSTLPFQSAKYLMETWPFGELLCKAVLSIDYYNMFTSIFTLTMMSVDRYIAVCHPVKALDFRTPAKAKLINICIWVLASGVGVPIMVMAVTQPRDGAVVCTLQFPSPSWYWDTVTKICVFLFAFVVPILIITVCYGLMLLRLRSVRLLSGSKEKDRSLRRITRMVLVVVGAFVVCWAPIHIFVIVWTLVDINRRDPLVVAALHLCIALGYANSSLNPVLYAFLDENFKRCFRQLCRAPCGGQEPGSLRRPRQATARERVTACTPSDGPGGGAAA
The test system of assay [4] is Mus musculus. Briefly: Antinociceptive activity determined in mouse tail flick assay 30 min after sc injection (peak effect). It counts as functional. As to conditions: 0.5 h. An outline of the steps:
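Male Swiss mice (20-25 g), tail flick nociceptive threshold, cutoff 8 s. Drug given sc; read 30 min after injection. ED50 with confidence limits by Litchfield and Wilcoxon method.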
(Thermal pain tests record how soon the animal reacts.)

Assay [5] deals with T1, Kappa-type opioid receptor.
The target of assay [6] is T1, Kappa-type opioid receptor. This is another data set of the same source.

T1 sequence (P41144 whole entry): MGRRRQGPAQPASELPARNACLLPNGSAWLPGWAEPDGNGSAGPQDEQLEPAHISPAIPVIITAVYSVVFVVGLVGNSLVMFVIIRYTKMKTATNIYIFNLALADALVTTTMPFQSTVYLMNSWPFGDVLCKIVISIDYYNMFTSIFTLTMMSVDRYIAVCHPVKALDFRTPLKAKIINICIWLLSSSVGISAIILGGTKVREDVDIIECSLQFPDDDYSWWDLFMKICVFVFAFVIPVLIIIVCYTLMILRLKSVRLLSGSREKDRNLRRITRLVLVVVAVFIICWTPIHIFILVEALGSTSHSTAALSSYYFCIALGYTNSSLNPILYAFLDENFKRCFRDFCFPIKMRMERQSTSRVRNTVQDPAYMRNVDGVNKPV
Chain of Mu-type opioid receptor (P33535 whole entry): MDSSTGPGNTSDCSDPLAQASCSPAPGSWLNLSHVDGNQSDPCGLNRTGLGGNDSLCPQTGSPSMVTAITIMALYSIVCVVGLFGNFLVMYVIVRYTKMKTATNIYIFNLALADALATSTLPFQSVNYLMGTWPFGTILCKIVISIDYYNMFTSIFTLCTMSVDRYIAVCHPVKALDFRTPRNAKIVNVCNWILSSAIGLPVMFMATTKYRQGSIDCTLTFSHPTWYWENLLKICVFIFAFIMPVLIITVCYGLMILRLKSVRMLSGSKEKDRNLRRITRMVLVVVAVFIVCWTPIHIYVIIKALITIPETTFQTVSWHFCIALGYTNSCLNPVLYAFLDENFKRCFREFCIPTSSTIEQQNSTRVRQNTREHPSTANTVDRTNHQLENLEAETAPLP

One may read the Ki as a measure of affinity in units of concentration, obtained from inhibition or displacement. A higher Ki goes with a looser hold on the target. Take `C[C@H]1[C@H]2Cc3ccc(O)cc3[C@]1(C)CCN2CC1C[C@]1(C(=O)O)c1ccccc1` (stereo not given in full): the inhibition constant (Ki) in assay [1] and in assay [2] was > 25000 nM throughout.

As to `CCOC(=O)[C@]1(c2ccccc2)CC1CN1CC[C@@]2(C)c3cc(O)ccc3C[C@@H]1[C@@H]2C` (stereo not given in full), in assay [3], the Binding affinity was > 25 µM. For the same compound, the values for the inhibition constant (Ki) in assay [1] and in assay [2] were 4430 nM and > 25000 nM, respectively.

For the compound `COC(=O)[C@@]1(c2ccccc2)C[C@@H]1CN1CC[C@@]2(C)c3cc(O)ccc3C[C@@H]1[C@@H]2C`, in assay [3], the Binding affinity was > 25 µM. The Ki was 2640 nM in assay [1] and > 25000 nM in assay [2].

A word on the ED50: it is the dose at which the effect has come halfway, by size or by number of responders. A high value points to a need for a large dose. The compound `CN1CC[C@]23c4c5ccc(O)c4O[C@H]2[C@@H](O)C=C[C@H]3[C@H]1C5` [MORPHINE] returned a Binding affinity in assay [3] of 1.22 µM. The compound further displayed an ED50 in assay [4] of 4.99 mg/kg.

`CCCOC(=O)[C@]1(c2ccccc2)CC1CN1CC[C@@]2(C)c3cc(O)ccc3C[C@@H]1[C@@H]2C` (stereo not given in full): the Binding affinity in assay [3] was > 25 µM. The values for the Ki in assay [1] and in assay [2] were 6430 nM and > 25000 nM, respectively.

On to `COC(=O)[C@]1(c2ccccc2)C[C@H]1CN1CC[C@@]2(C)c3cc(O)ccc3C[C@@H]1[C@@H]2C`, for which the inhibition constant Ki in assay [5] is 926 nM; in assay [6], 224 nM; in assay [1], 240 nM; in assay [2], > 25000 nM. Besides, the Binding affinity in assay [3] is > 25 µM.

As to `CC1[C@H]2Cc3ccc(O)cc3[C@]1(C)CCN2CCCc1ccccc1` (stereo not given in full), the Ki stood at 1120 nM in assay [1] and 825 nM in assay [2].

Turning to `CCC12CCN(CC3CC3)C(C(=O)c3ccc(O)cc31)C2C` (stereo not given), the Ki in assay [2] was 690 nM.

`CCCCOC(=O)[C@]1(c2ccccc2)CC1CN1CC[C@@]2(C)c3cc(O)ccc3C[C@@H]1[C@@H]2C` (stereo not given in full): the Binding affinity in assay [3] was > 25 µM. The inhibitory constant (Ki) in assay [1] and in assay [2] was > 25000 nM each time.

As for `COC(=O)[C@]1(c2ccccc2)C[C@@H]1CN1CC[C@@]2(C)c3cc(O)ccc3C[C@@H]1[C@@H]2C`, the inhibition constant (Ki) was 2620 nM in assay [5], 833 nM in assay [6], 866 nM in assay [1] and > 25000 nM in assay [2]. Moreover, in assay [3], the Binding affinity is > 25 µM. This compound yielded an ED50 in assay [4] of 4.52 mg/kg.
